KCNQ1 pot – potentiators or activators of KCNQ1 channel, primary screen, cell-based, thallium flux, high-throughput. 310,000 tested, 0.35% active. CHO-K1 KCNQ1, thallium flux FluxOR fluorescence; active compounds read high. Potassium voltage-gated channel subfamily KQT member 1 (Homo sapiens), P51787. B-score at 10 µM;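 active = fluorescence ratio B-score, a plate-corrected score, at least three library SD, with initial intensity B-score within 5 SD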
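Test system: CHO-K1 cells stably expressing KCNQ1 / Medium: assay buffer / Also added: depolarizing K+/Tl+ stimulus, K2SO4 and Tl2SO4 each 12.5 mM in 5x stock / Incubation: 90 min dye loading and 20 min compound exposure, both at room temperature / Signal: thallium influx via FluxOR fluorescence, kinetic imaging / Evaluation: B score of baseline-normalized fluorescence ratio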
KCNQ1 block – inhibitors of human KCNQ1 channel, primary screen, cell-based, thallium flux, high-throughput; Potassium voltage-gated channel subfamily KQT member 1 (Homo sapiens), P51787; CHO-K1 KCNQ1, FluxOR thallium flux fluorescence; active compounds read high; B-score at 10 µM; 310,000 tested, 1.3% active;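 active = compounds whose thallium flux B-score, printed positive for inhibition, exceeds three library SD while starting fluorescence stays within three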;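 note: channel opened by potassium depolarization with thallium stimulus after 20 min compound exposure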
KCNK3 block – human KCNK3 channel inhibitors, primary screen, CHO cells, FluxOR thallium flux, B-score; Potassium channel subfamily K member 3 (Homo sapiens), O14649; FluxOR fluorescence; active compounds read low; B-score at 10 µM; 340,000 tested, 0.84% active;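 active = B-score under library mean minus 4 SD, starting fluorescence ratio at most library mean plus 5 SD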;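 note: more negative B-score means stronger inhibition of thallium flux through KCNK3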
PHOSPHO1 inh – PubChem AID 1565; Phosphoethanolamine/phosphocholine phosphatase (Homo sapiens), Q8TCT1; recombinant PHOSPHO1, absorbance phosphatase assay; inhibition, % at 13.3 µM; 290,000 tested, 1.1% active; in the data active = inhibition above about 60%
Target sequence (Q8TCT1 whole entry, looked up): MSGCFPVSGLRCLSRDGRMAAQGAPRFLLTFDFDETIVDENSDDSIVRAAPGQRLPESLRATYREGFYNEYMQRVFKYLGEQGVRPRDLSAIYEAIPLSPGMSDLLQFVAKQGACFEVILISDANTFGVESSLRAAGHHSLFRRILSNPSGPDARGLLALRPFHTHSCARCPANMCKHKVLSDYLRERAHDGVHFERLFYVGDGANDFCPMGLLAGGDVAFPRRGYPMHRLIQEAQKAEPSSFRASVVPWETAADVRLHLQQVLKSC
hERG protect – hERG rescue from dofetilide block, primary screen, cell-based, CHO-hERG, FluxOR thallium flux, dofetilide IC70. Voltage-gated inwardly rectifying potassium channel KCNH2 (Homo sapiens), Q12809. dofetilide IC70 present. activation (rescue from dofetilide block), less the hit threshold, % at 10 µM. 310,000 tested, 0.51% active. AID 1511, 2009;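 active = activation above the mean of controls blocked by dofetilide plus 5 SD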;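 note: thallium influx through hERG after potassium depolarization seen as dye fluorescence rise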
KCNK9 block – KCNK9 potassium channel inhibitors, primary screen, HEK293 cells, thallium flux | B-score at 10 µM | Potassium channel subfamily K member 9 (Homo sapiens), Q9NPC2 | FluxOR thallium flux fluorescence; active compounds read low | 310,000 tested, 1.2% active;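 active = ratio B-score over 3 SD below the library mean, with starting fluorescence within 5 SD of its mean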;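 note: negative B-score means less thallium flux so channel inhibition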
KCNK9 inh conf – KCNK9 potassium channel inhibitors, confirmation, HEK293 cells, thallium flux, duplicate. shares compounds with KCNK9 block. FluxOR thallium flux fluorescence. inhibition, % at 10 µM. 4,900 tested, 43% active. AID 492992, 2010;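 active = thallium signal inhibited by more than 5 SD of the compound-free buffer control wells, on both duplicate plates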;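 note: 0% = assay buffer control wells without compound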
Kir2-1 spec – mouse Kir2.1 channel inhibition, confirmation, selectivity assay for KCNK9 modulator project, cell-based, HEK293, thallium flux. shares compounds with KCNK9 block. inhibition, % at 10 µM. 4,900 tested, 4% active. Kir2.1 cells, FluxOR thallium flux fluorescence. AID 492993, 2010;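 active = thallium signal drop more than 5 SD beyond the mean of the no-compound control wells, seen in both duplicate plates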;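 note: signal is fluorescence rise after thallium addition divided by baseline fluorescence; plate controls were assay buffer only for no effect and full block by chlorpromazine control for full effect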
Target sequence (P35561 whole entry, looked up): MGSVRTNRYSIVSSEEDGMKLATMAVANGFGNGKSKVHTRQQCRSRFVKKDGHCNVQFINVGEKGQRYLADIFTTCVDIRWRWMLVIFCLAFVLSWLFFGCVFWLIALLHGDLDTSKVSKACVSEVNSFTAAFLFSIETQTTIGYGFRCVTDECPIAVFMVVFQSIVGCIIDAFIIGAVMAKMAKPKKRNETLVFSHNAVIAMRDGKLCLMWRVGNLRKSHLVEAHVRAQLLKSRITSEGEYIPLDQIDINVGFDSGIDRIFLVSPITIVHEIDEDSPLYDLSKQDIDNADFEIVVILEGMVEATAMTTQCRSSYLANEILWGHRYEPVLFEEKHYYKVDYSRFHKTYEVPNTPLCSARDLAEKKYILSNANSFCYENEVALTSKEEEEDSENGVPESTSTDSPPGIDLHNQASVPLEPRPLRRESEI
KCNK9 uninduced – thallium flux in non-induced HEK293 cells, confirmation, counter-screen for KCNK9 inhibitor project, cell-based, second counter screen, non-induced KCNK9-HEK293; inhibition, % at 10 µM; FluxOR thallium flux; shares compounds with KCNK9 block; 4,900 tested, 40% active;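 active = thallium signal drop beyond 5 SD of the untreated control mean, on both duplicate plates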;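 note: plate controls were buffer only IC0 wells for no effect and SID17386958 at its maximal inhibitory level for full effect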
* hit, by the source's call. Compounds with a hit are over-represented: about 4% of the library has one in this group of screens.

Results for CCOC(=O)CN1C(=O)C(Sc2n[nH]c(-c3ccc(O)cc3)n2)CCc2ccccc21 (configuration not stated) ?
KCNQ1 pot: inactive; KCNQ1 block: inactive; KCNK3 block: inactive; PHOSPHO1 inh: 7; hERG protect: -20; KCNK9 block: -9.4*; KCNK9 inh conf: 36%*; Kir2-1 spec: inactive; KCNK9 uninduced: inactive

Results for Cc1ccc(C(C)C)c(OCCNCc2ccccc2)c1 ?
KCNQ1 pot: inactive; KCNQ1 block: inactive; KCNK3 block: inactive; PHOSPHO1 inh: 8; hERG protect: -11; KCNK9 block: inactive

Results for COc1c(C)cc(Br)cc1C(=O)NC(=S)Nc1ccc(Cl)c(C(=O)O)c1 ?
KCNQ1 pot: inactive; KCNQ1 block: inactive; KCNK3 block: inactive; PHOSPHO1 inh: -22; hERG protect: -5; KCNK9 block: inactive; KCNK9 inh conf: inactive; Kir2-1 spec: inactive; KCNK9 uninduced: inactive

Results for O=[N+]([O-])c1cccc(OCCN2CCC(Cc3ccccc3)CC2)c1 ?
KCNQ1 pot: inactive; KCNQ1 block: 7*; KCNK3 block: inactive; PHOSPHO1 inh: -6; hERG protect: -16; KCNK9 block: inactive; KCNK9 inh conf: inactive; Kir2-1 spec: inactive; KCNK9 uninduced: inactive

How did Fc1ccccc1OCCn1c(=S)[nH]c2ccccc21 do in these assays?
KCNQ1 pot: inactive; KCNQ1 block: inactive; KCNK3 block: inactive; PHOSPHO1 inh: -120; hERG protect: -9; KCNK9 block: inactive

How did CC(=O)c1cccc(NC(=O)C(OC(=O)/C=C/c2ccc3c(c2)OCO3)c2ccccc2)c1 (configuration not stated) do in these assays?
KCNQ1 pot: inactive; KCNQ1 block: inactive; KCNK3 block: inactive; PHOSPHO1 inh: -4; hERG protect: -15; KCNK9 block: -9.3*; KCNK9 inh conf: 24%*; Kir2-1 spec: inactive; KCNK9 uninduced: inactive

What do the screens show for `CCOc1ccccc1N1CCN(C(=O)c2cc3cc(OC)ccc3[nH]2)CC1`?
KCNQ1 pot: inactive; KCNQ1 block: inactive; KCNK3 block: inactive; hERG protect: -4; KCNK9 block: inactive; KCNK9 inh conf: inactive; Kir2-1 spec: inactive; KCNK9 uninduced: inactive

How did COC(=O)c1cc(=O)n(Cc2cccs2)c(=Nc2ccccc2)s1 do in these assays?
KCNQ1 pot: inactive; KCNQ1 block: inactive; KCNK3 block: inactive; PHOSPHO1 inh: 28; hERG protect: -15; KCNK9 block: inactive

How did CCCCNC(=O)c1onc(CSc2cc(C)cc(C)c2)c1C(=O)NCCCC do in these assays?
KCNQ1 pot: inactive; KCNQ1 block: inactive; KCNK3 block: inactive; hERG protect: -7; KCNK9 block: inactive; KCNK9 inh conf: inactive; Kir2-1 spec: inactive; KCNK9 uninduced: inactive

Results for COCCn1c(-c2ccc(Br)cc2)nc2oc3cc(OC)ccc3c(=O)c2c1=O ?
KCNQ1 pot: inactive; KCNQ1 block: inactive; KCNK3 block: inactive; PHOSPHO1 inh: -27; hERG protect: -4; KCNK9 block: inactive

What do the screens show for `O=C(c1ccco1)N1CCN(C(=O)c2ccc(-c3ccccc3Cl)o2)CC1`?
KCNK3 block: inactive

How did C=CCN1C(=O)/C(=C\c2ccc(OC(=O)c3ccco3)c(OC)c2)SC1=S do in these assays?
KCNQ1 pot: inactive; KCNQ1 block: inactive; KCNK3 block: inactive; PHOSPHO1 inh: -23; hERG protect: -10; KCNK9 block: inactive

Results for CN(C)c1ccc(C(CNC(=O)c2ccccc2F)c2c[nH]c3ccccc23)cc1 (configuration not stated) ?
KCNQ1 pot: inactive; KCNQ1 block: inactive; KCNK3 block: inactive; PHOSPHO1 inh: -14; hERG protect: -8; KCNK9 block: inactive

Results for CCOC(=O)N1CCC(=C(C#N)C(=O)Nc2cc(OC)ccc2OC)CC1 ?
KCNQ1 pot: inactive; KCNQ1 block: inactive; KCNK3 block: inactive; PHOSPHO1 inh: 38; hERG protect: -5; KCNK9 block: inactive

What do the screens show for `CCN(CC(=O)Nc1ccc(NC(C)=O)cc1)C(=O)c1cc2ccccc2oc1=O`?
KCNK3 block: inactive

How did CC(NC(=O)CN1C(=O)COc2ccccc21)c1ccccc1 (configuration not stated) do in these assays?
KCNQ1 pot: inactive; KCNQ1 block: inactive; KCNK3 block: inactive; PHOSPHO1 inh: 4; hERG protect: -2; KCNK9 block: inactive

What do the screens show for `O=C(CCS(=O)(=O)c1cccs1)N1CCN(c2ccc(F)cc2)CC1`?
KCNQ1 pot: inactive; KCNQ1 block: inactive; KCNK3 block: inactive; PHOSPHO1 inh: 18; hERG protect: -12; KCNK9 block: inactive

Results for CN(C)c1ccc(/C=N/n2c(-c3ccccc3Br)n[nH]c2=S)cc1 ?
KCNQ1 pot: inactive; KCNQ1 block: inactive; KCNK3 block: inactive; PHOSPHO1 inh: 13; hERG protect: -3; KCNK9 block: inactive; KCNK9 inh conf: inactive; Kir2-1 spec: inactive; KCNK9 uninduced: inactive

How did CC(=O)n1c2ccccc2c2nc3ccccc3nc21 do in these assays?
KCNQ1 pot: inactive; KCNQ1 block: inactive; KCNK3 block: inactive; PHOSPHO1 inh: 44; hERG protect: -3; KCNK9 block: inactive

Results for CC(=O)OC[C@H]1O[C@@H](n2ncc(=O)[nH]c2=O)[C@H](OC(C)=O)[C@@H]1OC(C)=O ?
KCNQ1 pot: inactive; KCNQ1 block: inactive; PHOSPHO1 inh: 16; hERG protect: -3; KCNK9 block: inactive
